Measured values: ChEMBL document CHEMBL1151763, “Identification of diarylsulfone sulfonamides as secreted frizzled related protein-1 (sFRP-1) inhibitors” (J Med Chem, 2008)
Converted amounts (≈) assume the structure as drawn. The source made the active and inactive calls. No cut-off for these calls is given here.

Experiments:
[1] = target: T1, Secreted frizzled-related protein 1 (Homo sapiens) (UniProt Q8N474); experiment: Inhibition of human sFRP1 expressed in human U2OS assessed as fold induction in luciferase activity at 15 uM by TCF-luciferase reporter gene assay relative to control
T1 sequence (whole entry): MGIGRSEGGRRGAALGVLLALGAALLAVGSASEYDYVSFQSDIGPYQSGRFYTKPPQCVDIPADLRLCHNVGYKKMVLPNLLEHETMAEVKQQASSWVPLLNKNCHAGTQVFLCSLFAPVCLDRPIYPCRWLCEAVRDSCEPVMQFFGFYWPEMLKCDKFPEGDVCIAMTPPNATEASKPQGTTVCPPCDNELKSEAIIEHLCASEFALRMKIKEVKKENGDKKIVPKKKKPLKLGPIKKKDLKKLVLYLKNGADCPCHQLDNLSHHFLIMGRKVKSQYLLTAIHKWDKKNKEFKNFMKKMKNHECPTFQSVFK
Procedure, shortened: (§1)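 U2OS human osteosarcoma cells transfected with human sFRP-1, Wnt-3 and a TCF-luciferase reporter (canonical Wnt read-out). Inhibitor tested at 15 µM or 30 µM. Luciferase signal without inhibitor set at 1; fold induction measured in quadruplicate.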

[2] = target: CYP2D6 (Homo sapiens, UniProt P10635); experiment: Inhibition of CYP2D6 at 3 uM; format: ADME
CYP2D6, sequence (P10635 whole entry): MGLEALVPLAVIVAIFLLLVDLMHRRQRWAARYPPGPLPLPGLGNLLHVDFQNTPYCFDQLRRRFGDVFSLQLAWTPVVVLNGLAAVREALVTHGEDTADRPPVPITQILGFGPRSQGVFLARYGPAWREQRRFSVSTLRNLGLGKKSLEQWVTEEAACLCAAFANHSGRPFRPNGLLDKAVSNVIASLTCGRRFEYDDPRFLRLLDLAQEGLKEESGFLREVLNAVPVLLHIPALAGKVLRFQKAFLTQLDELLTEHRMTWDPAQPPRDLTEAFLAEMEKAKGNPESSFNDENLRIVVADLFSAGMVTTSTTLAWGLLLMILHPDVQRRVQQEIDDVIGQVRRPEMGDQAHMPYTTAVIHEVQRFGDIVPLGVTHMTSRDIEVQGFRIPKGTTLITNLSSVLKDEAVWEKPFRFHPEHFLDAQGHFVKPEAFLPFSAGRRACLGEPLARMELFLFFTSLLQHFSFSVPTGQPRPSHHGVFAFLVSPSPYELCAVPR

[3] = Aqueous solubility at pH 7.4; format: physicochemical; details: buffer
[4] = target: CYP3A4 (Homo sapiens, UniProt P08684); experiment: Inhibition of CYP3A4 at 3 uM; format: ADME
CYP3A4, sequence (P08684 whole entry): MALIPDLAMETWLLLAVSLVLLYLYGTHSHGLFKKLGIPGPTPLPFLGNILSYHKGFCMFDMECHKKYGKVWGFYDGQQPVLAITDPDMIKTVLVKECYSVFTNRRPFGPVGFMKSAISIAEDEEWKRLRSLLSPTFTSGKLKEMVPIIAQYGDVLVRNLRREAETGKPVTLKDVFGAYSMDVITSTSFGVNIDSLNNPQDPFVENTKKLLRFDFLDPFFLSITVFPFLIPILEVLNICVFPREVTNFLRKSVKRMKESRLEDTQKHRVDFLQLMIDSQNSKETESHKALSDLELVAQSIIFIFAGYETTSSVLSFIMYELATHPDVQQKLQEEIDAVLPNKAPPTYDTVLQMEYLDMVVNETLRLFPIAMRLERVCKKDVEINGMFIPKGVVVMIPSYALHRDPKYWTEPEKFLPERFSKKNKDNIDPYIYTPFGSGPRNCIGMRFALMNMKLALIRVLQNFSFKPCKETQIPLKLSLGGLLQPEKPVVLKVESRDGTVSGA

[5] = target: CYP2C9 (Homo sapiens, UniProt P11712); experiment: Inhibition of CYP2C9 at 3 uM; format: ADME
CYP2C9, sequence (P11712 whole entry): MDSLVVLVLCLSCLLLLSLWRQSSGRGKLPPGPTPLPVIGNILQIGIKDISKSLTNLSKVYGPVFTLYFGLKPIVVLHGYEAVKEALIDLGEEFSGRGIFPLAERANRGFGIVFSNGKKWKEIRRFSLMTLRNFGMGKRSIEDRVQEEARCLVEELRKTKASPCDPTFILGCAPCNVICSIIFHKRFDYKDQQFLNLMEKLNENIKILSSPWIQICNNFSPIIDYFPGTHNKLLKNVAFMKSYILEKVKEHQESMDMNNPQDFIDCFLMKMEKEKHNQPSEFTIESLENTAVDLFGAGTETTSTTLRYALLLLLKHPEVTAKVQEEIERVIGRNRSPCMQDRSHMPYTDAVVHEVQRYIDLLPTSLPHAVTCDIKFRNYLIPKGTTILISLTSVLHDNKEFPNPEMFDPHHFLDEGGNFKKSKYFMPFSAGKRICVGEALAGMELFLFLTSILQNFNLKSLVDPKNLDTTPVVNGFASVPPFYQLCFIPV

[6] = target: T2, Secreted frizzled-related protein 1 (Homo sapiens, UniProt Q8N474); experiment: Inhibition of human sFRP1 expressed in human U2OS assessed as luciferase activity by TCF-luciferase reporter gene assay
T2 sequence (Q8N474 whole entry): T1 sequence (whole entry)
Procedure, shortened: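 Cell-based functional assay in U2OS human osteosarcoma cells transfected with human sFRP-1, Wnt-3 and a TCF-luciferase reporter gene measuring canonical Wnt pathway activation; EC50 derived from luciferase signal.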

[7] = Metabolic stability in rat microsomes assessed as half life; format: ADME, Microsome
[8] = target: T1, Secreted frizzled-related protein 1 (Homo sapiens); experiment: Inhibition of human sFRP1 expressed in human U2OS assessed as fold induction in luciferase activity at 30 uM by TCF-luciferase reporter gene assay relative to control; procedure, shortened: as §1
[9] = Metabolic stability in human microsomes assessed as half life; format: ADME, Microsome
[10] = target: T2, Secreted frizzled-related protein 1; experiment: Binding affinity to human sFRP1 by fluorescence spectroscopy
Procedure, shortened: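 Binding constant (K_D) taken from changes in intrinsic tryptophan fluorescence of sFRP-1 on inhibitor binding; excitation 295 nm, emission 340 nm. Stoichiometry of binding also determined.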

[11] = Increase in bone formation in mouse calvaria assessed as increase in bone area at 5 uM after 7 days relative to control; format: functional
[12] = organism: Mus musculus; experiment: Increase in bone formation in mouse calvaria assessed as number of osteoblast on bone surface at 5 uM after 7 days relative to control; format: functional

Row | fold change (FC) [1] | inhibition at 3 µM [2] | solubility [3] | inhibition at 3 µM [4] | inhibition at 3 µM [5] | EC50 [6] | half-life [7] | Structure (SMILES) | also measured
1 | 4.2 | 25% | > 100 µg/mL | 78% | 25% | 9 µM | 16 min | CCc1ccc(S(=O)(=O)c2ccccc2)cc1S(=O)(=O)NCCCN1CCCC1 | 
2 | 3.3 | 9% | 26 µg/mL (≈ 63.3 µM) | 43% | 14% | 1.27 µM | 12 min | CCc1ccc(S(=O)(=O)c2ccccc2)cc1S(=O)(=O)NCCCN(C)C | half-life [9]: 26.7 min
3 | < 1 |  |  |  |  |  |  | Cc1ccc(S(=O)(=O)c2ccccc2)cc1S(=O)(=O)N(C)CCc1ccccc1 | 
4 | 2.5 | 12% | 1 µg/mL (≈ 2.41 µM) | 70% | 41% | 3.88 µM | 5 min | Cc1ccc(S(=O)(=O)c2ccccc2)cc1S(=O)(=O)NCCc1ccccc1 | Kd [10]: 0.35 µM
5 | 2.7 |  |  |  |  |  |  | Cc1ccc(S(=O)(=O)c2ccc(F)cc2)cc1S(=O)(=O)NCCc1ccccc1 | 
6 | 3 | 11% | 1 µg/mL (≈ 2.04 µM) | 96% | 84% | 6.97 µM | 1 min | CCc1ccc(S(=O)(=O)c2ccccc2)cc1S(=O)(=O)NCCc1ccc(OC)c(OC)c1 | Activity [11]: 50%; Activity [12]: Active

The next lines start with the compound.

Row | Structure (SMILES) | fold change (FC) [1] | inhibition at 3 µM [2] | solubility [3] | inhibition at 3 µM [4] | inhibition at 3 µM [5] | EC50 [6] | half-life [7] | also measured
7 | Cc1ccc(S(=O)(=O)c2ccc(C)c(S(=O)(=O)NCCc3ccccc3)c2)cc1 | 2.2 |  |  |  |  |  |  | 
8 | Cc1ccc(S(=O)(=O)c2ccccc2)cc1S(=O)(=O)NCc1ccccc1 |  |  |  |  |  |  |  | fold change (FC) [8]: < 1
9 | COc1ccc(S(=O)(=O)c2ccccc2)cc1S(=O)(=O)NCCc1ccccc1 | 1.5 |  |  |  |  |  |  | 
10 | O=S(=O)(NCCc1ccccc1)c1cccc(S(=O)(=O)c2ccccc2)c1 | < 1 |  |  |  |  |  |  | 
11 | CCc1ccc(S(=O)(=O)c2ccccc2)cc1S(=O)(=O)NCCc1ccccc1 | 3.3 |  |  |  |  |  |  | 
12 | Cc1ccc(S(=O)(=O)c2ccc(Cl)cc2)cc1S(=O)(=O)Nc1ccccc1 |  |  |  |  |  |  |  | fold change (FC) [8]: 1
13 | Cc1ccc(S(=O)(=O)c2ccccc2)cc1S(=O)(=O)NCCCc1ccccc1 | 1.3 |  |  |  |  |  |  | 
